How the values were obtained:
[1] = target: Glutamate receptor ionotropic, NMDA 2C (Rattus norvegicus, UniProt Q00961); test: Binding affinity of compound against Phencyclidine receptor by displacement of [3H]TCP; conditions: read-out: Ki app
Summary of the method: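 Membrane preparation incubated in triplicate with 2 nM [3H]TCP plus varying displacer levels in 5 mM Tris-HCl pH 7.4, 1 h, room temperature. Filtered on filters presoaked in 0.5% polyethylenimine, rinsed with Tris buffer, counted by liquid scintillation. Specific binding defined with 10 μM TCP. Mean ±SEM of at least three experiments.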

Rattus norvegicus [2] = test: The compound was tested for ataxia after intracerebroventricular introduction in the rat; assay type: functional
Summary of the method: (§1)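 Sprague–Dawley rats (~200 g), caged singly, adapted ≥1 h, each used once. Intracerebroventricular dosing. Scored on the Sturgeon PCP rating scale immediately, at 2.5 and 5 min, then every 5 min until back to control. Dose–response built from peak-effect ratings, ≥18 rats per curve. ED50 (nmol/rat) and confidence limits by computerized Finney assay.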

Rattus norvegicus [3] = test: The compound was tested for its stereotyped behavior after intracerebroventricular introduction in the rat; assay type: functional; summary of the method: as §1

Glutamate receptor ionotropic, NMDA 2C, sequence (Q00961 whole entry): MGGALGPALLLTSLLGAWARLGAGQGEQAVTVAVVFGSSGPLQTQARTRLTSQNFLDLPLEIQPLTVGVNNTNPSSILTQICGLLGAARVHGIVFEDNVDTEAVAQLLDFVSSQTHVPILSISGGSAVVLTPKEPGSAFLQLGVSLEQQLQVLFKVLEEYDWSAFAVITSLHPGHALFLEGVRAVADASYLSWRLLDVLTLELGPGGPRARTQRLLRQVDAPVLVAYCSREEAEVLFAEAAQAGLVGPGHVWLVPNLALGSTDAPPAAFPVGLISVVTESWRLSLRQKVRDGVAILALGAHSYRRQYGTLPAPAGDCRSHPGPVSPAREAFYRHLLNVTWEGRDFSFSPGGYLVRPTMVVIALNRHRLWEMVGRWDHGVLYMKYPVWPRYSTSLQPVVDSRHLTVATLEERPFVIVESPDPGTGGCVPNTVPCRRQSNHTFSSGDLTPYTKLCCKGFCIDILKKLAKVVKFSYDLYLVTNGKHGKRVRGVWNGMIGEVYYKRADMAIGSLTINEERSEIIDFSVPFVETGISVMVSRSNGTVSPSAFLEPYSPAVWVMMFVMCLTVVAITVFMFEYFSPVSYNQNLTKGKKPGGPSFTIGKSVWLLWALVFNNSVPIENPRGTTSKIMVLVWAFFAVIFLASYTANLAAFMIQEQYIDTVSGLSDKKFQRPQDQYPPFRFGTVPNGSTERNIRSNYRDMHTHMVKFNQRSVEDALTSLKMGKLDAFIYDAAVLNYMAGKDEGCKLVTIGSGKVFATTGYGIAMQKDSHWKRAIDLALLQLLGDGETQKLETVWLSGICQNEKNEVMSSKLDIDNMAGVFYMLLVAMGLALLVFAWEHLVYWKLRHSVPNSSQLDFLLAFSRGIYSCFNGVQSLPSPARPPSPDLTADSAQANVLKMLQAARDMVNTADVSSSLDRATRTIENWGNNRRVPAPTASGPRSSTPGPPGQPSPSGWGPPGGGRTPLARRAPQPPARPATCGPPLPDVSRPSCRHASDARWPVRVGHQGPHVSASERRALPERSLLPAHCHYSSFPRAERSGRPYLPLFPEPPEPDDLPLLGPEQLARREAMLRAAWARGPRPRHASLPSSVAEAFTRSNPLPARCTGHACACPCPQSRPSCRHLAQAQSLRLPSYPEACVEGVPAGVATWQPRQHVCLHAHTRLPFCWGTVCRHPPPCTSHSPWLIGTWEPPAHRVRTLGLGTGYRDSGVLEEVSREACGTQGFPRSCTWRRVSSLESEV

Compound | Ki [1] | ED50 (Rattus norvegicus [2]) | ED50 (Rattus norvegicus [3])
c1ccc([C@@H](C2CC3CC3C2)N2CCCCC2)cc1 (some centres undefined) | 680 nM | 300 nM | 310 nM
c1ccc([C@H](C2CC3CC3C2)N2CCCCC2)cc1 (some centres undefined) | 630 nM | 450 nM | 400 nM
c1ccc(C2(N3CCCCC3)CCCCC2)cc1 [PHENCYCLIDINE] | 91 nM | 210 nM | 150 nM
